# Laboratory results taken from PubChem BioAssay.
# Active and inactive are the calls of the source.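 The calls were made as follows, unless noted: active = compounds giving at least 50% inhibition in the cell-based MKP-3 phosphatase rescue imaging test; inactive = the rest.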
# What was measured:
# [1] = inhibitors of TNFa-induced NFkB p65 translocation, primary screen, imaging, HUVEC, MLSMR starter and 10KST1 sets (AID 438;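 active = inhibition above 20% together with a positive visual image hit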;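 also: compound added about 3h40 before a 20 min TNFalpha stimulation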;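 as to inhibition: signal is the nuclear over cytoplasmic p65 intensity ratio per well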); conditions: HUVEC TNFa-induced p65 nuclear translocation; cell count: measured here: nuclei count (cytotoxicity indicator), at 2.08 µM; inhibition: at 2 µM, stronger effect = higher value, 0% TNFa-plus-vehicle, 100% no-TNFa wells
# [2] = endothelial E-selectin expression blockers – imaging, HUVEC, immunofluorescence, MLSMR starter and 10KST1 sets, primary screen (AID 487;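 active = visually confirmed hit in the image check and inhibition above 20%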;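 as to inhibition: signal is fraction of cell area covered by stained E-selectin grains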;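 as to nuclei count: 100% = median nuclei count of all wells on the same plate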); conditions: HUVEC TNFalpha-induced E-selectin immunofluorescence imaging, at 2 µM; inhibition: stronger effect = higher value; nuclei count: measured here: cell number, toxicity
# [3] = Primary imaging screen for DUSP6 inhibitors that restore phospho-Erk in transfected HeLa cells, chemical complementation (AID 609); conditions: HeLa MKP-3 transfected, phospho-Erk imaging KS statistic, at 10 µM, cells stimulated with TPA for 15 min;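 as to inhibition: phospho-Erk level distribution per well compared with pooled transfected vehicle control wells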
# [4] = target: Dual specificity protein phosphatase 6 (Homo sapiens) (UniProt Q16828); assay: as above; conditions: HeLa MKP-3 transfected, phospho-Erk imaging KS statistic; at 10 µM; stronger effect = higher value; cells stimulated with TPA for 15 min
# [5] = target: Voltage-gated potassium channel subunit beta-2 (Rattus norvegicus) (UniProt P62483); assay: inhibitors of rat Kvbeta2 reductase activity – biochemical, NADPH fluorescence, primary screen (AID 622;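 active = fluorescence slope higher than the sample average by over 3 SD, cut at about -0.22 in these data, passing the limit was not always enough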;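 also: slope of raw intensity against log time taken from 70 to 1610 s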); conditions: recombinant KvBeta, 4-cyanobenzaldehyde reduction, at 10 µM, stronger effect = higher value
# [6] = target: Voltage-gated potassium channel subunit beta-2 (Rattus norvegicus) (UniProt P62483); assay: enhancers of rat Kvbeta2 NADPH turnover – biochemical, NADPH fluorescence, primary screen (AID 623;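 active = NADPH fluorescence slope more negative than the mean of all samples by about 3 SD, 99.7% confidence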;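 also: fluorescence intensity change per second fitted from 20 to 320 s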); conditions: Recombinant KvBeta, NADPH fluorescence decrease slope, 10 min; at 10 µM; stronger effect = lower value
# [7] = target: Muscarinic acetylcholine receptor M4 (Homo sapiens) (UniProt P08173); assay: M4-linked GIRK flux change, two-sided – cell-based, HEK293 M4/GIRK, thallium flux, BTC-AM, M4 allosteric agonist project, primary screen (AID 625;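 active = fluorescence slope after compound addition differing from the mean of all tested samples at 99.7% confidence, mostly higher but some lower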;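 also: thallium influx through GIRK channels coupled to M4 in HEK293 cells with BTC-AM dye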); conditions: at 10 µM, actives lie on both sides
# Method in brief: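 Material: M4/GIRK1/GIRK2 stable HEK293 cell line. Medium: pH 7.3 thallium assay buffer. Dosing: single compound concentration, 10 µM final. Schedule: 1 h dye loading, 2 min kinetic read. Measured by: kinetic fluorescence with BTC-AM dye. Read-out: post-addition slope, 15–24 s, of baseline-normalized fluorescence. Benchmarks: carbachol and DMSO controls.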
# [8] = inhibitors of larval lipid processing in zebrafish, primary screen, whole organism, PED6 fluorescence, gall bladder and intestine (AID 686;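 active = a full or partial loss of lipid-probe fluorescence in the fish gall bladder, intestine or both, judged by eye; inactive = no fluorescence loss, or compound toxic to the fish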;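 also: larvae 5 to 7 days old with five fish per well; signal comes from phospholipase A2 cleavage of quenched PED6 carried via bile; overnight exposure to compound and PED6 before scoring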); conditions: Zebrafish larvae PED6 lipid processing, fluorescence scoring; screened at 20 µM (by protocol)
# Method in brief: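 System: live zebrafish larvae aged 5-7 days, whole organism; measure: graded gall bladder and intestinal fluorescence inhibition per well; incubation: overnight exposure; reagent: ingested quenched lipid PED6 at 100 nM; signal: By-eye fluorescence microscopy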
# [9] = loss of swimming-algae plug formation – whole organism, Chlamydomonas reinhardtii, WT vs cilia-less mutant, absorbance, 96-well, primary screen (AID 463189;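 active = inhibition at or above 50% relative to wild type and mutant plate controls; inactive = inhibition below 50%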;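 also: 0% = wild type cc124 cells in DMSO and 100% = ciliumless bld1 mutant cells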); conditions: Chlamydomonas reinhardtii gravitaxis, OD600 absorbance, 2 days; at 10 µM; stronger effect = higher value
# [10] = measured here: cell density z-score
# [11] = measured here: nuclear c-Myc green intensity z-score
# [12] = measured here: nuclear pErk red intensity z-score, stronger effect = higher value
# Sequence of Voltage-gated potassium channel subunit beta-2 (Rattus norvegicus) (P62483 whole entry, looked up): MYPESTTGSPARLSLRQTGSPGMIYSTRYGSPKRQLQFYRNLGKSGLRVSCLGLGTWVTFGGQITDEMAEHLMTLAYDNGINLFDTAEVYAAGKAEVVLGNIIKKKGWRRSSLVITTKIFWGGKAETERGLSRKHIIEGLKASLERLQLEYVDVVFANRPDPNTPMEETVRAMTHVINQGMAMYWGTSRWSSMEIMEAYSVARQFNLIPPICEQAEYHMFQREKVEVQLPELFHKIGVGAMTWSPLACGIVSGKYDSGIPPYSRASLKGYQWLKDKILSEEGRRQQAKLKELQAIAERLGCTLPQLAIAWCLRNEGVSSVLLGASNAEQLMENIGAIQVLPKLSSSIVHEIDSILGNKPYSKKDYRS
# Sequence of Dual specificity protein phosphatase 6 (Homo sapiens) (Q16828 whole entry, looked up): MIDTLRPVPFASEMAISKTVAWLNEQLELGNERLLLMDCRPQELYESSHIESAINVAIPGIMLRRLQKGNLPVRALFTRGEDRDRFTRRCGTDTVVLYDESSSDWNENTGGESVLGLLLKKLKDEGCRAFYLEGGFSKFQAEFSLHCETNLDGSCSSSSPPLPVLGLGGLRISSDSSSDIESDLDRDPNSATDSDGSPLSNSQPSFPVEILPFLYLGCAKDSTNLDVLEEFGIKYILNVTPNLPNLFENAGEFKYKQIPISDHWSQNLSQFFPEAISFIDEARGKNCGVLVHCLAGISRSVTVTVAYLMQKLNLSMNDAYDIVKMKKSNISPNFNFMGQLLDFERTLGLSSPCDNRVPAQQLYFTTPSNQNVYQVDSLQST
# Sequence of Muscarinic acetylcholine receptor M4 (Homo sapiens) (P08173 whole entry, looked up): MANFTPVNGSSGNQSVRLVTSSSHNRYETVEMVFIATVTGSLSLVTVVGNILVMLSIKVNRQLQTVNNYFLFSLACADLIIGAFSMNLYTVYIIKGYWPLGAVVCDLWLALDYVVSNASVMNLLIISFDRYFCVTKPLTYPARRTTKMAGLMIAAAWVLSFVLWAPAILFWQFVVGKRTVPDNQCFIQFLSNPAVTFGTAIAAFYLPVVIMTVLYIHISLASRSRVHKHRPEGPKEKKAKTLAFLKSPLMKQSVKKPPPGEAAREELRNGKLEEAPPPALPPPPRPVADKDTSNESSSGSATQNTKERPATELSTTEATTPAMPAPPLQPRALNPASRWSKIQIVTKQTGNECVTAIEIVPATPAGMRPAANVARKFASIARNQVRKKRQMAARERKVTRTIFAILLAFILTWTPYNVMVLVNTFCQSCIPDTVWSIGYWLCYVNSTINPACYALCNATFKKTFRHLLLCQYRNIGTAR
Compound,cell count [1],inhibition [1],inhibition [2],nuclei count [2] [%],"z-score [3, 10]","z-score [3, 11]","z-score [3, 12]",inhibition [4],fluorescence slope [5],NADPH fluorescence slope [6],fluorescence slope [7],outcome [8],inhibition [9]
CCc1nc(NCC(C)C)c(C#N)c2c1COC(C)(C)C2,547,7.2% (inactive),-13.8% (inactive),106,-2.04,-0.00331,2.22,-9.91% (inactive),-0.203 (inactive),2.4e-07 (inactive),0.00805 (inactive),inactive,-8.36% (inactive)
CCN(CC)CCN1C(=O)c2ccccc2NC1c1cc(OC)c(OC)c(OC)c1 (centres undefined),672,-13.1% (inactive),57.5% (inactive),132,0.00511,-1.27,1.11,3.49% (inactive),-0.0732 (inactive),-1.4e-05 (inactive),0.00441 (inactive),inactive,16.2% (inactive)
CCOC(=O)c1[nH]c2ccc(C)cc2c1N,678,-29.2% (inactive),-53.9% (inactive),207,-1.62,0.0814,1.41,-5.95% (inactive),-0.46 (inactive),-4.7e-05 (inactive),0.00561 (inactive),inactive,-1.56% (inactive)
COc1ccc(Nc2nnc(C)c3ccccc23)cc1C(N)=O,616,-2.5% (inactive),-91.7% (inactive),152,-0.473,0.976,-0.605,3.49% (inactive),-0.459 (inactive),-0.000141 (inactive),0.00456 (inactive),inactive,-4.27% (inactive)
Cc1nnc(N2CCCCC2)c2ccccc12,511,-5.6% (inactive),59.4% (inactive),87,-2.8,0.768,0.176,18.4% (inactive),-0.507 (inactive),-9.4e-06 (inactive),0.0054 (inactive),inactive,47.9% (inactive)
O=C(O)C1CC(=O)n2c(nc3ccccc32)S1 (centres undefined),608,-4.4% (inactive),-24.7% (inactive),119,0.706,-1.47,-0.562,3.49% (inactive),-0.47 (inactive),-6e-05 (inactive),0.00435 (inactive),inactive,8.06% (inactive)
CCOC(=O)C1CCN(c2ncnc3c2cnn3-c2ccc(Cl)cc2)CC1,621,-13.7% (inactive),-82.8% (inactive),158,1.18,-0.0217,-0.611,27.4% (inactive),-0.442 (inactive),-1.8e-05 (inactive),0.00741 (inactive),inactive,-0.354% (inactive)
C=CCNc1nc(NCc2ccccc2)c(C#N)c2c1CN(C)CC2,592,-6.3% (inactive),-14.9% (inactive),156,0.516,-0.0927,0.356,-2.09% (inactive),-0.407 (inactive),-5.5e-05 (inactive),0.00402 (inactive),inactive,21.1% (inactive)
CCc1nc(NCC2CCCO2)c(C#N)c2c1COC(C)(C)C2 (centres undefined),550,-12.7% (inactive),2% (inactive),127,-0.137,-0.0587,0.863,1.9e-07% (inactive),-0.316 (inactive),-4e-05 (inactive),0.00695 (inactive),inactive,-12.9% (inactive)
c1ccc2c(c1)CCN(c1ncnc3c1[nH]c1ccccc13)C2,585,-19.2% (inactive),-59.1% (inactive),172,0.335,-1.2,1.56,-4.59% (inactive),-0.388 (inactive),-1.5e-05 (inactive),0.00488 (inactive),inactive,42.6% (inactive)
CC(=O)N1CCN(C2c3cccc4cccc(c34)C2NS(=O)(=O)c2ccccc2)CC1 (centres undefined),507,-0.3% (inactive),-19.2% (inactive),101,1.9,-1.56,-0.633,33.3% (inactive),-0.462 (inactive),-4.4e-05 (inactive),0.00522 (inactive),inactive,30.1% (inactive)
CCC(NC(=O)Nc1ncccc1C)(C(F)(F)F)C(F)(F)F,612,5.3% (inactive),-36.6% (inactive),104,1.12,0.397,-1.61,20.2% (inactive),-0.508 (inactive),-1.7e-05 (inactive),0.00598 (inactive),inactive,35.4% (inactive)
C=CCn1c(SCC(=O)c2ccc(NS(=O)(=O)c3ccccc3)cc2)nnc1-c1cccs1,682,3.2% (inactive),-98.4% (inactive),156,-0.412,-0.46,0.993,-13.3% (inactive),-0.473 (inactive),-4.5e-05 (inactive),0.00636 (inactive),inactive,-10.7% (inactive)
